Reference: ChEMBL document CHEMBL1144224, “Molecular design to enhance the penetration into the retina via ocular instillation” (Bioorg Med Chem Lett, 2008)

Assays:
[1] = Octanol-water partition coefficient, log P of the compound; format: physicochemical
Procedure, shortened: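 Log P measured as the partition coefficient between n-octanol and water.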

[2] = AUC (0 to 4 hrs) in Japanese white rabbit aqueous humor after ocular instillation of 1% suspension; format: ADME, Oryctolagus cuniculus; set-up: time < 4 hr; details: topical or ocular
Procedure, shortened: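 Rabbit eyes given topical drops of 1% suspension or solution. Aqueous humor drug levels measured over 0–4 h, with n = 3-4 eyes per time point. AUC0–4h is calculated from the mean level-time curve.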

[3] = AUC (0 to 4 hrs) in Japanese white rabbit retina after ocular instillation of 1% suspension; format: ADME, tissue-based, Oryctolagus cuniculus; set-up: time < 4 hr; details: topical or ocular
Procedure, shortened: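 Rabbit eyes given topical drops of 1% suspension or solution. Retinal drug levels measured over 0–4 h, with n = 3-4 eyes per time point. AUC0–4h is calculated from the mean level-time curve.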

[4] = Plasma AUC (0 to 4 hrs) in cynomolgus monkey at 10 mg/kg, po; format: ADME, organism-based, Macaca fascicularis; set-up: time < 4 hr, dose 10 mg/kg, route oral
Procedure, shortened: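 Cynomolgus monkeys dosed orally at 10 mg/kg as a 0.2% suspension or solution in 0.5% carboxymethyl cellulose. Plasma drug levels followed over 0–4 h (n = 3-6), and AUC0–4h is derived from the plasma level-time curve.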

[5] = Drug concentration in rat retina at 10 mg/kg, po at Tmax time; format: ADME, organism-based; set-up: dose 10 mg/kg, route oral; details: in vivo, read-out: Drug uptake
[6] = Drug concentration in rat retina at 10 mg/kg, po after 4 hrs; format: ADME, organism-based; set-up: dose 10 mg/kg, route oral; details: read-out: Drug uptake

| logP [1] | AUC(0-t) at 4 h [2] [µM·h] | AUC(0-t) at 4 h [3] [µM·h] | AUC(0-t) at 4 h [4] [µM·h] | concentration [5] [nM] | concentration at 4 h [6] [nM] | Structure (SMILES) |
| --- | --- | --- | --- | --- | --- | --- |
| 0.72 | 1.96 | 2.99 | – | – | – | COCCOCCOCCOCCOCCOC(=O)N[C@@H](CC(C)C)C(=O)N[C@@H](Cc1ccccc1)C(=O)C(=O)NC1CC1 |
| 0.7 | 5.89 | 7.12 | 1.61 | – | – | COCCOCCOCCOCCOC(=O)N[C@@H](CC(C)C)C(=O)N[C@@H](Cc1ccccc1)C(=O)C(=O)NC1CC1 |
| 0.91 | 1.55 | 2.37 | 2.43 | 400 | 200 | COCCOCCOC(=O)N[C@@H](CC(C)C)C(=O)N[C@@H](Cc1ccccc1)C(=O)C(=O)NC1CC1 |
| 1 | 1.9 | 1.32 | 1.88 | – | – | COCCOC(=O)N[C@@H](CC(C)C)C(=O)N[C@@H](Cc1ccccc1)C(=O)C(=O)NC1CC1 |
| 0.93 | 7.88 | 13.1 | 1.6 | – | – | COCCOCCOCCOC(=O)N[C@@H](CC(C)C)C(=O)N[C@@H](Cc1ccccc1)C(=O)C(=O)NC1CC1 |
